Experimental data as given in ChEMBL document CHEMBL1221279, “Synthesis, biological evaluation, and structure-activity relationship study of novel cytotoxic aza-caffeic acid derivatives” (Bioorg Med Chem, 2010).
The source made the active and inactive calls. The calls are words filed in the database; no cut-off is given here.

How the values were obtained:
K562 [1] = test: Induction of apoptosis in human K562 cells assessed as up-regulation of caspase 3 expression at up to 8 uM after 48 hrs by Western blotting; assay type: functional, cell-based
In short: (§1)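 K562 cells treated for 48 h at the indicated concentrations, then lysed in Tris-HCl pH 7.5/NaCl buffer with protease inhibitors. Protein measured by Lowry assay. 40 µg total protein run on SDS–PAGE and blotted to PVDF. Probed overnight at 4 °C with anti-caspase-3, anti-Bax, anti-Bcl-2 and anti-β-actin, with HRP secondary and chemiluminescence. Bands quantified by densitometry, at least three independent experiments.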

K562 [2] = test: Induction of apoptosis in human K562 cells using Annexin V/PI staining at 2 uM after 48 hrs by flow cytometry relative to control (reference value: 4.17%); assay type: functional
HL-60 = test: Cytotoxicity against human HL60 cells after 72 hrs by MTT assay; assay type: functional, cell-based; conditions: HL-60, 72 h
In short: (§2)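 Cells grown in MEM with 10% fetal calf serum, penicillin and streptomycin at 37 °C, 5% CO2. Exponentially growing cells seeded in quadruplicate at 5 × 10³ per well and left 24 h before compounds (DMSO stocks) were added. After 72 h exposure, MTT added for 4 h at 37 °C, formazan dissolved in DMSO, read at 570 nm. IC50 read graphically from dose–response curves.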

CNE = test: Cytotoxicity against human CNE cells after 72 hrs by MTT assay; assay type: functional, cell-based; in short: as §2
K562 [3] = test: Induction of apoptosis in human K562 cells using Annexin V/PI staining at 2 uM after 72 hrs by flow cytometry relative to control (reference value: 5.45%); assay type: functional
HeLa = test: Cytotoxicity against human HeLa cells after 72 hrs by MTT assay; assay type: functional, cell-based; in short: as §2
K562 [4] = test: Cytotoxicity against human K562 cells after 72 hrs by MTT assay; assay type: functional, cell-based; conditions: for IC50: K562, 72 h; in short: as §2
[5] = Cytotoxicity against human ECA109 cells after 72 hrs by MTT assay; assay type: functional, cell-based; conditions: ECa-109, 72 h; in short: as §2
K562 [6] = test: Induction of apoptosis in human K562 cells using Annexin V/PI staining at 8 uM after 48 hrs by flow cytometry relative to control (reference value: 4.17%); assay type: functional
[7] = Cytotoxicity against human LS 174T cells after 72 hrs by MTT assay; assay type: functional, cell-based; conditions: LS174T; in short: as §2
K562 [8] = test: Induction of apoptosis in human K562 cells assessed as increase of Bax/Bcl-2 ratio after 48 hrs by Western blotting; assay type: functional, cell-based; in short: as §1
KB = test: Cytotoxicity against human KB cells after 72 hrs by MTT assay; assay type: functional, cell-based; in short: as §2
K562 [9] = test: Induction of apoptosis in human K562 cells using Annexin V/PI staining at 8 uM after 72 hrs by flow cytometry relative to control (reference value: 5.45%); assay type: functional
K562 [10] = test: Induction of apoptosis in human K562 cells using Annexin V/PI staining at 0.5 uM after 48 hrs by flow cytometry relative to control (reference value: 4.17%); assay type: functional
K562 [11] = test: Cytotoxicity against human K562 cells at up to 8 uM by MTT assay; assay type: functional, cell-based; conditions: TDE = time-dependent effect
In short: (§3)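 K562 cells grown in MEM with 10% fetal calf serum at 37 °C, 5% CO2, seeded in quadruplicate at 5 × 10³ per well. After 24 h, exposed to a range of concentrations for 48 or 72 h. MTT added for 4 h, formazan dissolved in DMSO, read at 570 nm. Viability expressed as % of untreated control, mean S.D. of at least three independent experiments.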

PC-3 = test: Cytotoxicity against human PC3 cells after 72 hrs by MTT assay; assay type: functional, cell-based; conditions: PC-3, 72 h; in short: as §2
[12] = Cytotoxicity against human Bel7404 cells after 72 hrs by MTT assay; assay type: functional, cell-based; conditions: BEL-7404, 72 h; in short: as §2
K562 [13] = test: Induction of apoptosis in human K562 cells using Annexin V/PI staining at 0.5 uM after 72 hrs by flow cytometry relative to control (reference value: 5.45%); assay type: functional
A549 = test: Cytotoxicity against human A549 cells after 72 hrs by MTT assay; assay type: functional, cell-based; conditions: A549, 72 h; in short: as §2
[14] = Cytotoxicity against human HO8910 cells after 72 hrs by MTT assay; assay type: functional, cell-based; conditions: HO-8910, 72 h; in short: as §2
K562 [15] = test: Cytotoxicity against human K562 cells assessed as reduction of cell viability at 8 uM after 72 hrs by MTT assay relative to control; assay type: functional; in short: as §3
BGC-823 = test: Cytotoxicity against human BGC823 cells after 72 hrs by MTT assay; assay type: functional, cell-based; conditions: BGC-823, 72 h; in short: as §2

## CCOc1ccc(COc2c(OC)cc(/C=C/C(=O)N3CCN(Cc4ccc(Cl)c(Cl)c4)CC3)cc2OC)cc1
K562 [1]
  Activity: Active
K562 [2]
  Activity: 10.95%
HL-60
  IC50: > 200 µM
CNE
  IC50: > 200 µM
K562 [3]
  Activity: 17.82%
HeLa
  IC50: > 200 µM
K562 [4]
  Activity: Dose-dependent effect
  IC50: 1.7 µM
[5]
  IC50: 1.1 µM
K562 [6]
  Activity: 14.83%
[7]
  IC50: > 200 µM
K562 [8]
  Activity: Dose-dependent effect
KB
  IC50: 0.2 µM
K562 [9]
  Activity: 20.38%
K562 [10]
  Activity: 8.26%
K562 [11]
  Activity: tde
PC-3
  IC50: > 200 µM
[12]
  IC50: 2 µM
K562 [13]
  Activity: 13.71%
A549
  IC50: 63.4 µM
[14]
  IC50: > 200 µM
K562 [15]
  Activity: 37.9%
BGC-823
  IC50: > 200 µM

## COc1ccc(/C=C/C(=O)NCCc2c[nH]c3ccccc23)cc1OC
HL-60
  IC50: > 200 µM
CNE
  IC50: > 200 µM
HeLa
  IC50: > 200 µM
K562 [4]
  IC50: > 200 µM
[5]
  IC50: > 200 µM
[7]
  IC50: > 200 µM
KB
  IC50: > 200 µM
PC-3
  IC50: > 200 µM
[12]
  IC50: > 200 µM
A549
  IC50: > 200 µM
[14]
  IC50: > 200 µM
BGC-823
  IC50: > 200 µM

## O=C(/C=C/c1ccc(O)c(O)c1)NCCN1CCOCC1
HL-60
  IC50: > 200 µM
CNE
  IC50: > 200 µM
HeLa
  IC50: > 200 µM
K562 [4]
  IC50: > 200 µM
[5]
  IC50: > 200 µM
[7]
  IC50: > 200 µM
KB
  IC50: > 200 µM
PC-3
  IC50: > 200 µM
[12]
  IC50: > 200 µM
A549
  IC50: > 200 µM
[14]
  IC50: > 200 µM
BGC-823
  IC50: > 200 µM

## O=C(/C=C/C(=O)N1CCN(Cc2ccc(Cl)c(Cl)c2)CC1)c1ccccc1
HL-60
  IC50: 99.4 µM
CNE
  IC50: > 200 µM
HeLa
  IC50: 84.8 µM
K562 [4]
  IC50: > 200 µM
[5]
  IC50: 103 µM
[7]
  IC50: 67.2 µM
KB
  IC50: 103 µM
PC-3
  IC50: > 200 µM
[12]
  IC50: 67.1 µM
A549
  IC50: 139 µM
[14]
  IC50: > 200 µM
BGC-823
  IC50: 78.8 µM

## CCOc1ccc(COc2c(OC)cc(/C=C/C(=O)NCCN3CCOCC3)cc2OC)cc1
HL-60
  IC50: > 200 µM
CNE
  IC50: > 200 µM
HeLa
  IC50: > 200 µM
K562 [4]
  IC50: > 200 µM
[5]
  IC50: > 200 µM
[7]
  IC50: > 200 µM
KB
  IC50: > 200 µM
PC-3
  IC50: > 200 µM
[12]
  IC50: > 200 µM
A549
  IC50: > 200 µM
[14]
  IC50: > 200 µM
BGC-823
  IC50: > 200 µM
